ChEMBL document CHEMBL1148178, “Dicranin, an antimicrobial and 15-lipoxygenase inhibitor from the moss Dicranum scoparium” (1993)
Calls of active or inactive are those of the source. No cut-off for these calls is given here.

How the values were obtained:
[1] = test system: Pseudomonas aeruginosa; assay: Antibacterial activity against Pseudomonas aeruginosa ATCC 10145 at 1 mg/disk after 24 hrs by disk diffusion assay; assay type: functional, organism-based
Procedure, shortened: (§1)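 Sterile 6 mm filter-paper disc bearing sample set in the centre of a Petri dish of 15 ml plate count agar. Overlaid with 3 ml soft nutrient agar (nutrient broth + 0.7% agar) seeded with 1% of a 16–18 h culture of the test strain. Read-out is the diameter of the growth-free zone around the disc.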

[2] = test system: Bacillus cereus; assay: Antibacterial activity against Bacillus cereus NCIB 3329 at 10 ug/disk after 24 hrs by disk diffusion assay; assay type: functional; settings: read-out: Diameter of inhibition zone; procedure, shortened: as §1
[3] = test system: Geobacillus stearothermophilus; assay: Antibacterial activity against Bacillus stearothermophilus NCA 1518 after 24 hrs by disk diffusion assay; assay type: functional, organism-based; procedure, shortened: as §1
[4] = test system: Staphylococcus aureus; assay: Antibacterial activity against Staphylococcus aureus T-AQ 49/YF29 at 500 ug/disk after 24 hrs by disk diffusion assay; assay type: functional; settings: read-out: Diameter of inhibition zone; procedure, shortened: as §1
[5] = test system: Enterococcus faecalis; assay: Antibacterial activity against Streptococcus faecalis NCIB 775 at 75 ug/disk after 24 hrs by disk diffusion assay; assay type: functional; settings: read-out: Diameter of inhibition zone
Procedure, shortened: (§2)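 Test material loaded onto 6 mm sterile filter-paper discs. Each disc sits at the centre of a plate of 15 ml plate count agar overlaid with 3 ml soft nutrient agar (nutrient broth + 0.7% agar) carrying 1% of a 16–18 h culture. Activity is read as the diameter of the no-growth zone around the disc.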

[6] = test system: Geobacillus stearothermophilus; assay: Antibacterial activity against Bacillus stearothermophilus NCA 1518 at 250 ug/disk after 24 hrs by disk diffusion assay; assay type: functional; settings: read-out: Diameter of inhibition zone; procedure, shortened: as §1
[7] = test system: Bacillus cereus; assay: Bactericidal activity against Bacillus cereus NCIB 3329 at 100 ug/ml upto 4 hrs by liquid culture assay; assay type: functional, organism-based
Procedure, shortened: (§3)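 Wells hold brain heart infusion (200 µl) plus 50 µl inoculum at 10³–10⁵ cfu/ml, with dicranin added as the sodium salt in water (10–200 μg/ml tested). Cultures are incubated at the strain's optimal growth temperature. Duplicate 100 µl samples are taken at 0, 2, 4, 6, 8 and 24 h, diluted in tryptone salt to 10–500 bacteria/plate, plated on plate count agar, and colonies counted after 24 h.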

[8] = test system: Bacillus subtilis; assay: Antibacterial activity against Bacillus subtilis NCIB 3610 at 50 ug/disk after 24 hrs by disk diffusion assay; assay type: functional; settings: read-out: Diameter of inhibition zone; procedure, shortened: as §1
[9] = test system: Bacillus cereus; assay: Antibacterial activity against Bacillus cereus NCIB 3329 at 125 ug/disk after 24 hrs by disk diffusion assay; assay type: functional; settings: read-out: Diameter of inhibition zone; procedure, shortened: as §1
[10] = test system: Bacillus subtilis; assay: Antibacterial activity against Bacillus subtilis NCIB 3610 at 10 ug/disk after 24 hrs by disk diffusion assay; assay type: functional; settings: read-out: Diameter of inhibition zone; procedure, shortened: as §1
[11] = test system: Bacillus subtilis; assay: Antibacterial activity against Bacillus subtilis NCIB 3610 at 125 ug/disk after 24 hrs by disk diffusion assay; assay type: functional; settings: read-out: Diameter of inhibition zone; procedure, shortened: as §1
[12] = test system: Staphylococcus aureus; assay: Antibacterial activity against Staphylococcus aureus T-AQ 49/YF29 at 75 ug/disk after 24 hrs by disk diffusion assay; assay type: functional; settings: read-out: Diameter of inhibition zone; procedure, shortened: as §1
[13] = test system: Enterococcus faecalis; assay: Antibacterial activity against Streptococcus faecalis NCIB 775 after 24 hrs by disk diffusion assay; assay type: functional, organism-based; procedure, shortened: as §1
[14] = test system: Bacillus cereus; assay: Antibacterial activity against Bacillus cereus NCIB 3329 at 25 ug/disk after 24 hrs by disk diffusion assay; assay type: functional; settings: read-out: Diameter of inhibition zone; procedure, shortened: as §1
[15] = test system: Salmonella typhimurium; assay: Antibacterial activity against Salmonella Typhimurium NCIB 10248 at 1 mg/disk after 24 hrs by disk diffusion assay; assay type: functional, organism-based; settings: Salmonella enterica subsp. enterica serovar Typhimurium; procedure, shortened: as §1
[16] = test system: Geobacillus stearothermophilus; assay: Bacteriostatic activity against Bacillus stearothermophilus NCA 1518 at 50 to 150 ug/ml after 4 hrs by liquid culture assay; assay type: functional, organism-based; procedure, shortened: as §3
[17] = test system: Geobacillus stearothermophilus; assay: Antibacterial activity against Bacillus stearothermophilus NCA 1518 at 100 ug/disk after 24 hrs by disk diffusion assay; assay type: functional; settings: read-out: Diameter of inhibition zone; procedure, shortened: as §1
[18] = test system: Bacillus cereus; assay: Bactericidal activity against Bacillus cereus NCIB 3329 at 50 ug/ml by liquid culture assay; assay type: functional, organism-based; procedure, shortened: as §3
[19] = test system: Pseudomonas putida; assay: Antibacterial activity against Pseudomonas putida T-AQ 18/YF18 at 1 mg/disk after 24 hrs by disk diffusion assay; assay type: functional, organism-based; procedure, shortened: as §1
[20] = test system: Geobacillus stearothermophilus; assay: Antibacterial activity against Bacillus stearothermophilus NCA 1518 at 125 ug/disk after 24 hrs by disk diffusion assay; assay type: functional; settings: read-out: Diameter of inhibition zone; procedure, shortened: as §1
[21] = test system: Geobacillus stearothermophilus; assay: Antibacterial activity against Bacillus stearothermophilus NCA 1518 at 50 ug/disk after 24 hrs by disk diffusion assay; assay type: functional; settings: read-out: Diameter of inhibition zone; procedure, shortened: as §1
[22] = test system: Staphylococcus aureus; assay: Antibacterial activity against Staphylococcus aureus T-AQ 49/YF29 at 50 ug/disk after 24 hrs by disk diffusion assay; assay type: functional; settings: read-out: Diameter of inhibition zone; procedure, shortened: as §1
[23] = test system: Enterococcus faecalis; assay: Antibacterial activity against Streptococcus faecalis NCIB 775 at 25 ug/disk after 24 hrs by disk diffusion assay; assay type: functional; settings: read-out: Diameter of inhibition zone; procedure, shortened: as §2
[24] = test system: Staphylococcus aureus; assay: Antibacterial activity against Staphylococcus aureus T-AQ 49/YF29 at 250 ug/disk after 24 hrs by disk diffusion assay; assay type: functional; settings: read-out: Diameter of inhibition zone; procedure, shortened: as §1
[25] = test system: Geobacillus stearothermophilus; assay: Bactericidal activity against Bacillus stearothermophilus NCA 1518 at 50 to 150 ug/ml upto 4 hrs by liquid culture assay; assay type: functional, organism-based; procedure, shortened: as §3
[26] = test system: Bacillus subtilis; assay: Antibacterial activity against Bacillus subtilis NCIB 3610 at 100 ug/disk after 24 hrs by disk diffusion assay; assay type: functional; settings: read-out: Diameter of inhibition zone; procedure, shortened: as §1

CC/C=C\C/C=C\C/C=C\CC#CCCCCC(=O)O [DICRANIN]
Activity [1]: inactive
zone of inhibition at 10 µg/disc [2]: 0 mm
Activity [3]: Active
zone of inhibition at 500 µg/disc [4]: 22 mm
zone of inhibition at 75 µg/disc [5]: 13 mm
zone of inhibition at 250 µg/disc [6]: 26 mm
Activity [7]: Active
zone of inhibition at 50 µg/disc [8]: 11 mm
zone of inhibition at 125 µg/disc [9]: 16 mm
zone of inhibition at 10 µg/disc [10]: 0 mm
zone of inhibition at 125 µg/disc [11]: 14 mm
zone of inhibition at 75 µg/disc [12]: 12 mm
Activity [13]: Active
zone of inhibition at 25 µg/disc [14]: 9 mm
Activity [15]: inactive
Activity [16]: Active
zone of inhibition at 100 µg/disc [17]: 16 mm
Activity [18]: Active
Activity [19]: inactive
zone of inhibition at 125 µg/disc [20]: 17 mm
zone of inhibition at 50 µg/disc [21]: 11 mm
zone of inhibition at 50 µg/disc [22]: 11 mm
zone of inhibition at 25 µg/disc [23]: 10 mm
zone of inhibition at 250 µg/disc [24]: 21 mm
Activity [25]: Active
zone of inhibition at 100 µg/disc [26]: 13 mm
